# XiGFP reactiv: X-chromosome reactivation activator; actives 0.055% (n = 360,000); activation, % at 7.58 µM; AID 743238; XiGFP mouse fibroblasts, % GFP-positive cells imaging, 3 d; cells co-treated with 5-aza-dC sensitizer; scaled so ellipticine positive control = 100%;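 active = mean normalized replicate activation at least 10% and every replicate at or above 10%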;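 note: 0% = median of on-plate neutral control wells and 100% = ellipticine 6 µM median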
#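 System: SV40-immortalized XiGFP fibroblast cells, line 68-5-11 / Incubation: 3-day compound exposure, then 15 min fixation at room temperature / Compound: single concentration per compound, delivered by pin transfer / Buffer or medium: DMEM plus 5-aza-dC sensitizer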
# INS-1E GSIS act: GLuc luminescence reporter in INS-1E cells, primary screen for activators of glucose-dependent secretion of insulin; INS-1E GLuc reporter insulin secretion, 2-3 h; activation, % at 16.6 µM; actives 0.61% (n = 370,000); AID 743287;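 active = lowest replicate activation of at least 40%, so every replicate reaches that level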;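 note: 0% = median of neutral control wells and 100% = median of IBMX positive control wells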
# AF4-AF9 inh: inhibitors of human MLL-AF4/AF9 interaction; P42568; AlphaScreen, biotin-AF4 peptide binding to FLAG-AF9; inhibition, % at 10 µM; actives 0.47% (n = 350,000);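 active = every replicate reaching a set inhibition limit, whatever the replicate mean, cut at about 25% in these data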;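 note: 0% = plate neutral control median and 100% = total signal loss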
# Target sequence (P42568 whole entry, looked up): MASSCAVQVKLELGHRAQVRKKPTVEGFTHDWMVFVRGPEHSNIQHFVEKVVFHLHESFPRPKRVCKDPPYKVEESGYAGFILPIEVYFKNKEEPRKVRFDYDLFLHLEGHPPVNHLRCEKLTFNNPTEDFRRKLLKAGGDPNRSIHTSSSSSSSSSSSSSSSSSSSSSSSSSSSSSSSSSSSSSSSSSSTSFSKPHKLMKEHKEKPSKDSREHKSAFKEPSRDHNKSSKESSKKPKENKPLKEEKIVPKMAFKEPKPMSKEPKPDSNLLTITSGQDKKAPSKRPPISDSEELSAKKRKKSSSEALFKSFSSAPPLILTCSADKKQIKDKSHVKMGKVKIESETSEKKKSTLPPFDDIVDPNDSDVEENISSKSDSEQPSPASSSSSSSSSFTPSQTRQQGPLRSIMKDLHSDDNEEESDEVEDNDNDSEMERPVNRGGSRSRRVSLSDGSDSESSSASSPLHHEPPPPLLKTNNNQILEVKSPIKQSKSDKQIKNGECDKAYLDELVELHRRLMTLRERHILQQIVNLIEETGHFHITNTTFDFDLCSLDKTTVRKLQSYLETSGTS
# PAX8 inh HTS: inhibitors of PAX8 transcriptional activity in RMG-I cells; RMG-I TPO-luciferase reporter, SteadyGlo, 24 h; inhibition, % at 12.6 µM; actives 1.2% (n = 360,000); AID 652154;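 active = mean replicate inhibition at least 60% with every replicate also reaching 60%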;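 note: luciferase light reporting Pax8 driven TPO promoter activity; plate controls were median of neutral control wells for no effect and mitoxantrone controls for full effect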
# EWS-Fli block: EWS/Fli transcriptional activity inhibition | actives 0.67% (n = 350,000) | A673 NR0B1-luciferase reporter, viability-normalised | inhibition, % at 12.6 µM;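 active = mean inhibition of at least 50% after viability correction, with every replicate also passing that limit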;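 note: firefly luciferase signal divided by Alamar Blue viability fluorescence both relative to DMSO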
# PGC1a acetyl inh: PGC1a acetylation modulation, inhibitor mode; U2OS PGC1a acetylation, AlphaScreen anti-acetyl-lysine; with virally co-expressed GCN5 acetyltransferase; AID 651687; actives 0.17% (n = 350,000); inhibition, % at 15.6 µM;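 active = every replicate shows inhibition of at least 40%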;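 note: 0% = neutral control wells and 100% = positive control wells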
# An asterisk follows results filed as active; u = inconclusive; x = no result given; ! = not active in a repeat. Compounds with a hit are over-represented: about 2.1% of the library has one in this group of screens.
SMILES,XiGFP reactiv,INS-1E GSIS act,AF4-AF9 inh,PAX8 inh HTS,EWS-Fli block,PGC1a acetyl inh
Cc1ccc(S(=O)(=O)n2cc(C=O)c3ccccc32)cc1,0,2,-9,21,6,7
C[C@@H]1CCCCO[C@@H](CN(C)Cc2ccc3c(c2)OCO3)[C@@H](C)CN([C@H](C)CO)C(=O)c2cc(N(C)C)ccc2O1,0,-10,15,-4,8,3
C[C@H]1CCCCO[C@@H](CN(C)C(=O)NC2CCCCC2)[C@@H](C)CN([C@@H](C)CO)C(=O)c2cc(NC(=O)Nc3ccc(C(F)(F)F)cc3)ccc2O1,0,11,-1,88*,3,11
O=C(/C=C/c1cccc([N+](=O)[O-])c1)n1cnc2ccccc21,1,-27,-11,19,65*,-10
NC(=S)NN=Cc1nccc2ccccc12,0,22,9,55,11,1
O=C1c2ccccc2OC2(C=Cc3ccccc3O2)N1Cc1ccccc1 (centres undefined),x,-1,x,x,x,-12
CCCCCCOc1ccc(C(=O)O)cc1C#N,0,4,x,5,11,5
CN1CCN(/N=C/c2ccc(-c3ccccc3)cc2)CC1,0,17,35*,-150,-82,-15
COc1ccccc1CNc1nc(Nc2cccc(-c3cnco3)c2)c2sccc2n1,0,7,-2,74*,3,x
Cc1noc(C)c1S(=O)(=O)Nc1ccc2c(c1)C(=O)N([C@H](C)CO)C[C@@H](C)[C@@H](CN(C)S(C)(=O)=O)O2,0,17,-4,x,1,3
Nc1ncnc(NCc2ccccc2)c1[N+](=O)[O-],0,2,-7,-34,-15,x
O=[N+]([O-])c1ccc(Sc2cccc3cccnc23)c([N+](=O)[O-])c1,x,3,-6,x,-33,-35
CN(C)CCCNC(=O)c1ccccn1,x,x,x,-7,x,-6
COc1ccc(NC(=O)[C@H](Cc2c[nH]c3ccccc23)NC(=O)[C@@H]2Cc3ccccc3CN2)cc1,x,-4,6,x,-60,63*
O=C(N[C@H]1CC[C@H](CCNS(=O)(=O)c2ccccc2Cl)O[C@H]1CO)c1ccccc1,0,8,-2,-5,7,-8
C[C@@H]1CCCCO[C@@H](CN(C)CC2CCCCC2)[C@H](C)CN([C@H](C)CO)C(=O)c2cc(NS(=O)(=O)c3ccc(Cl)cc3)ccc2O1,0,-19,x,92*,24,5
N#Cc1cccc(-c2ccc(C3[C@@H]4CN(C(=O)C5CC5)C[C@H]3N4)cc2)c1 (some centres undefined),0,-24,-6,98*!,-3,-17
C[C@@H]1CN([C@@H](C)CO)C(=O)c2ccccc2-c2ccccc2CO[C@@H]1CN(C)Cc1ccc2c(c1)OCCN2C,0,-4,37*,90*,14,3
CC(C)NC(=O)N[C@H]1CC[C@@H](CCNS(=O)(=O)c2ccc(F)cc2)O[C@@H]1CO,0,4,-2,-7,1,5
O=C1C=CC(=O)C(CNc2ccc(C(=O)OCc3ccccc3)cc2)=C1,u,x,3,1,59*,-1
CC/C(=C(\c1ccccc1)c1ccc(OCCN(C)C)cc1)c1ccccc1,0,x,30*!,-9,9,9
Cn1c(=O)c2cc(NC(=O)Cc3ccccc3F)ccc2n1C/C=C/c1ccccc1,0,x,4,-34,-8,x
CNC[C@@H]1Oc2c(NC(=O)NC(C)C)cccc2C(=O)N(C)C[C@H]1C,0,9,x,x,x,x
CO[C@@H]1CN(C)C(=O)c2ccc(NC(=O)Nc3ccccc3F)cc2OC[C@@H](C)N(Cc2ccccc2F)C[C@H]1C,0,-19,0,71*,-4,-1
COc1ccc2c3c(n(C)c2c1)[C@H](CO)NCC31CN(Cc2ccc(F)cc2)C1,0,2,36*,x,8,x
SMILES,XiGFP reactiv,INS-1E GSIS act,AF4-AF9 inh,PAX8 inh HTS,EWS-Fli block,PGC1a acetyl inh
CCCNC(=O)N1CC2(CCN(C(=O)Nc3cccc(F)c3)CC2)c2c(n(C)c3cc(OC)ccc23)[C@H]1CO,0,-22,x,x,x,x
COc1ccc(C(=O)Cc2ccc3c(c2)OCO3)c(O)c1,0,41*,x,-63,x,x
C=CC[C@H](CC(=O)N(CCO)Cc1ccccc1)C(=O)N[C@@H](COC(=O)[C@@H](CC=C)Cc1ccc(F)cc1)Cc1c[nH]c2ccccc12,0,-13,-5,69*,0,x
CC1(NC(=O)CC(c2ccccc2)(c2ccccc2)c2ccccc2)CCN(CCCc2ccccc2)C1=O (centres undefined),0,-7,-18,66*,5,7
Cc1ccc(O)c(CN(C)Cc2cc(C)ccc2O)c1,0,x,11,x,-40,5
O=C1C=CC(=O)N1CCNc1ncc(C(F)(F)F)cc1Cl,0,147*,13,u,16,-49
Cc1cc(Nc2ccccc2)cc(=O)n1C,0,-5,x,13,-6,59*
COC(=O)[C@]12CCCCC=C1N(CCc1ccc(OC)c(OC)c1)C(=O)[C@H](CC(=O)N1CCN(C(=O)c3ccco3)CC1)C2,0,-17,4,21,-6,x
CN1CCN(c2ccc(NC(=O)c3ccc(-c4ccc(Cl)cc4)o3)cc2)CC1,0,-28,3,-15,x,x
Oc1cc(Nc2cccnc2)cc2cccnc12,0,-16,39*,0,-16,19
CN1[C@H](C(=O)NC2Cc3ccccc3C2)[C@@H](CO)[C@@H]2Cn3c(ccc(-c4cccnc4)c3=O)[C@@H]21,0,-3,-1,-7,0,x
COc1ccc(OC)c(Nc2cc(C)nc3ccc(C)cc23)c1,0,37,5,30,57*,-11
COc1ccc(S(=O)(=O)Nc2ccc3c(c2)C(=O)N([C@@H](C)CO)C[C@H](C)[C@H](CN(C)Cc2ccc(Cl)c(Cl)c2)OCCCC[C@@H](C)O3)cc1,-1,-2,x,55,11,4
COC(=O)C[C@@H]1CC[C@@H]2[C@H](COc3ccc(NC(=O)Nc4ccccc4C)cc3C(=O)N2C)O1,0,-2,0,8,-8,4
C[C@H](CO)N1C[C@H](C)[C@@H](CN(C)S(=O)(=O)c2cccs2)Oc2ccc(NS(=O)(=O)c3cccs3)cc2CC1=O,0,8,x,26,9,5

# Compound activity as filed in PubChem BioAssay.
